# An excerpt weighted towards active compounds, which were near 5.8% of everything screened.
# IDH1 R132H inh = inhibitors of human IDH1 R132H | O75874 | inhibition, % at 10 µM | 70,000 compounds, 0.18% hits | IDH1 R132H reductase, diaphorase/resazurin fluorescence, 60 min; in the data active = inhibition above about 34%;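 also: 0% = DMSO and 100% = no enzyme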
# Target sequence (O75874 whole entry R132H): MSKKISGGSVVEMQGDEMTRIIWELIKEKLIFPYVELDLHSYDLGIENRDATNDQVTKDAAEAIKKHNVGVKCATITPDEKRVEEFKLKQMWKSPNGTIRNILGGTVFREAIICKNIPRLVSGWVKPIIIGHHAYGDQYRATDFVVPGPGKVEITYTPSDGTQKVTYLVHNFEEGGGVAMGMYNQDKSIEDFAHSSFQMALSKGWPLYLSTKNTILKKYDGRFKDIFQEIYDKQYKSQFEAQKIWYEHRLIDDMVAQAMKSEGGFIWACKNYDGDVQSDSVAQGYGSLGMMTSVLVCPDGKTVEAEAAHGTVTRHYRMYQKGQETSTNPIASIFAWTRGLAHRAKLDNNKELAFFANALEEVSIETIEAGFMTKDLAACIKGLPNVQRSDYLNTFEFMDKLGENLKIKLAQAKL
# Pf Dd2 inh = blocks growth of Plasmodium falciparum Dd2 parasites; P. falciparum Dd2 growth, SYBR Green, 72 h; active compounds read low; activity change, % at 10 µM; 94,000 compounds, 2.3% hits; AID 1159554; in the data active = activity change below about -80%
# GASC1 inh = inhibitors of human demethylase GASC-1 KDM4C. inhibition, % at 12.5 µM. Q9H3R0. GST-KDM4C 2-372, H3K9me3 peptide, LANCE TR-FRET. 96,000 compounds, 0.15% hits;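 active = mean replicate inhibition above about 25%, with at least 55% of replicates also reaching it, limit read from the data, passing the limit was not always enough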
#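 material = GST-tagged GASC-1 (JMJD2C) catalytic fragment, aa 2-372 | amount = enzyme final amount 10 nM | medium = HEPES buffer, pH 7.5, plus ascorbate | also added = H3K9me3 peptide substrate, Fe(II), 2-oxoglutarate | dosing = single dose | times = 30 min demethylation and 1 h detection at room temperature | detection = LANCE TR-FRET | read-out basis = Fall in 671/618 emission ratio as inhibition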
# T cruzi growth = blocks T. cruzi growth in NIH3T3 culture; T. cruzi beta-gal in NIH3T3, GalScreen luminescence, 90 h; inhibition, % at 8.34 µM; 77,000 compounds, 5.9% hits;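 active = mean inhibition above about 93%, with at least 55% of replicates each passing it, limit read from the data, passing the limit was not always enough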
# Active calls of the source: *; . = no result given; ! = repeats disagree.
SMILES,IDH1 R132H inh,Pf Dd2 inh,GASC1 inh,T cruzi growth
COc1ccc2c3c(n(C)c2c1)[C@@H](CO)N(Cc1ccc(Cl)cc1)CC31CCN(CC2CC2)CC1,.,-91*,2,.
COc1ccc(NC(=O)Nc2ccc3c(c2)C(=O)N([C@H](C)CO)C[C@@H](C)[C@@H](CN(C)CC2CCCCC2)OCCCC[C@@H](C)O3)cc1,2,-81*,1,92
COc1ccccc1C#Cc1ccc([C@H]2[C@@H](C#N)N(C(=O)C3CCC3)[C@H]2CO)cc1,.,-90*,-1,94
COc1cccc(NC(=O)N(C)C[C@H]2Oc3ncc(C#Cc4ccc(F)cc4)cc3C(=O)N([C@H](C)CO)C[C@H]2C)c1,.,-2,-2,41
O=C(Nc1cc(F)ccc1F)N1CCCCN2[C@@H](CO)[C@@H](c3ccc(-c4cccnc4)cc3)[C@@H]2C1,.,-36,0,82
N#C[C@H]1[C@@H](c2ccc(C#CCC3CCCC3)cc2)[C@H](CO)N1C(=O)CN1CCOCC1,.,-28,-1,90
C[C@@H]1CCCCO[C@H](CN(C)Cc2ccc(C(F)(F)F)cc2)[C@H](C)CN([C@@H](C)CO)C(=O)c2cc(NC(=O)Nc3ccccc3)ccc2O1,.,-76,-2,77
Nc1cc(=O)[nH]c(SCC(=O)N2CCN(c3ccccc3)CC2)n1,-1,.,.,.
CCCNC(=O)N1[C@@H](C#N)[C@H](c2ccccc2-c2ccccc2F)[C@@H]1CO,.,-89*,-2,.
C[C@@H]1CN([C@@H](C)CO)C(=O)c2cc(NC(=O)CCCCCC(=O)Nc3ccccc3N)ccc2O[C@@H](C)CCCCO[C@@H]1CN(C)C(=O)Nc1ccc(C(F)(F)F)cc1,.,-82*,0,72
C[C@@H]1CN([C@H](C)CO)S(=O)(=O)c2ccc(-c3cccc(C#N)c3)cc2O[C@@H]1CN(C)C(=O)Nc1cc(F)ccc1F,.,-32,-3,.
CS(=O)(=O)N(CC(=O)Nc1cccc(Br)c1)c1cccc2ccccc12,0,.,.,.
Cc1cc(Cn2ccc(C(F)(F)F)n2)c(C)c(-c2c(C#N)c(N)nc3c2CCCC3)c1,0,.,.,.
COc1ccc(S(=O)(=O)N(C)C[C@H]2OCCCC[C@@H](C)Oc3ccc(NC(=O)Nc4ccc(C(F)(F)F)cc4)cc3C(=O)N([C@@H](C)CO)C[C@@H]2C)cc1,2,-85*,-1,80
CCCc1cn([C@@H]2C[C@@H]3O[C@H](CO)CC[C@@H]3O[C@@H]2CCc2ccc(-c3cccc(OC)c3)cc2)nn1,.,-87*,.,.
CCCNC(=O)N1[C@H](C#N)[C@H](c2ccccc2)[C@H]1CO,.,-39,0,37
COCc1cn(CC[C@@H]2CC[C@H](NC(=O)CCN3CCCCC3)[C@@H](CO)O2)nn1,68*,6,67*,-27
COc1cccc(C#Cc2ccc([C@H]3[C@@H](CO)N(C(=O)C4CCC4)[C@H]3C#N)cc2)c1,0,-86*,-3,87
COc1ccc([N+](=O)[O-])cc1NC(=O)CN(c1cc(C(F)(F)F)ccc1Cl)S(C)(=O)=O,1,.,.,.
C[C@@H]1CN([C@H](C)CO)S(=O)(=O)c2ccc(C#Cc3cccnc3)cc2O[C@H]1CN(C)C,0,-25,-1,16
CO[C@H]1CN(C)C(=O)c2cc(NC(=O)c3cccc(F)c3)ccc2OC[C@@H](C)N(C(C)=O)C[C@@H]1C,0,.,1,9
COc1ccc(NC(=O)Nc2ccc3c(c2)C(=O)N([C@H](C)CO)C[C@H](C)[C@@H](CN(C)CC2CC2)OCCCC[C@H](C)O3)cc1,.,-84*,1,93
O=C(CSc1nc(-c2ccccc2)cc(C(F)(F)F)n1)Nc1ccc2c(c1)CCC2,1,.,.,.
COc1ccc2c3c([nH]c2c1)[C@@H](CO)N(Cc1ccccc1F)CC31CN(C(=O)C2CCOCC2)C1,.,32,.,.
C[C@@H]1CN([C@H](C)CO)C(=O)c2cccc(NC(=O)c3nc4ccccc4s3)c2O[C@H]1CN(C)C(=O)NC1CCCCC1,.,-89*,0,-60
SMILES,IDH1 R132H inh,Pf Dd2 inh,GASC1 inh,T cruzi growth
C[C@@H]1CCCCO[C@H](CN(C)Cc2ccc(Cl)c(Cl)c2)[C@@H](C)CN([C@H](C)CO)C(=O)c2cc(NC(=O)C3CCCCC3)ccc2O1,.,-22,0,92
CCCN(C)C[C@H]1OCCCC[C@H](C)Oc2ccc(NC(=O)c3ccncc3)cc2C(=O)N([C@H](C)CO)C[C@H]1C,.,-86*,0,-2
CCn1c(SCC(=O)c2ccc(Cl)cc2Cl)nnc1-c1cccnc1,0,.,.,.
Cc1ccc(S(=O)(=O)NC(C(=O)O)C(C)C)cc1 (stereo not given),0,.,.,.
C=C[C@@]1(C)C[C@H](O)[C@@H]2[C@@H](OC(O)[C@H]2C)[C@@H]1C(=C)C (stereo not given in full),0,.,.,.
C[C@@H]1CN([C@@H](C)CO)C(=O)c2c(c3ccccc3n2C)-c2ccccc2CO[C@H]1CN(C)C(=O)Nc1ccnc(N2CCOCC2)c1,.,-63,2,.
CCC(C)NC(=O)Cn1c(=O)n(-c2ccc(Cl)c(Cl)c2)c(=O)c2c(C)c(C)sc21 (stereo not given),2,.,.,.
Cc1cnnc(/N=C(\N)Nc2ccc(S(=O)(=O)Nc3nc(C)ccc3C)cc2)n1,-1,.,.,.
C[C@H]1CN([C@@H](C)CO)C(=O)c2cc(NS(=O)(=O)c3ccc(F)cc3)ccc2O[C@@H]1CN(C)S(=O)(=O)c1ccc(Cl)cc1,-1,-21,-1,27
C[C@@H]1CN([C@H](C)CO)C(=O)c2cccc(NC(=O)CCCCCC(=O)Nc3ccccc3N)c2O[C@H]1CN(C)Cc1ccc2c(c1)OCO2,0,-90*,0,.
COc1ccc(S(=O)(=O)N(C)C[C@@H]2Oc3c(NC(=O)Nc4ccccc4)cccc3C(=O)N([C@@H](C)CO)C[C@H]2C)cc1,.,.,-2,.
CCS(=O)(=O)N1CCCCN2[C@H](C1)[C@@H](c1ccc(C#Cc3ccccc3OC)cc1)[C@@H]2CO,.,-82*,-4,86
C[C@H](CO)N1C[C@H](C)[C@H](CN(C)Cc2ccc(Oc3ccccc3)cc2)Oc2ccc(NC(=O)CCCCCC(=O)Nc3ccccc3N)cc2CC1=O,.,-84*,0,27
CCC(CO)NS(=O)(=O)c1ccc(OC)c(-c2nnc3c4ccccc4c(C)nn23)c1 (stereo not given),0,.,.,.
COCC(=O)N1[C@H](C#N)[C@@H](c2ccccc2-c2ccccc2)[C@H]1CO,.,-93*,-1,.
C[C@H]1CN([C@@H](C)CO)C(=O)c2cccc(NC(=O)c3nc4ccccc4s3)c2O[C@H]1CN(C)Cc1ccc(C(=O)Nc2ccccc2N)cc1,.,-91*,-1,97*
CCc1nc2sc3c(c2c2nnc(SCC(=O)OC)n12)CCC3,1,.,.,.
COc1ccc(CN(C)C[C@H]2OCCCC[C@@H](C)Oc3ccc(NC(=O)Nc4ccc(C(F)(F)F)cc4)cc3C(=O)N([C@@H](C)CO)C[C@H]2C)cc1,.,-88*,.,56
Cc1noc(C)c1S(=O)(=O)N(C)C[C@@H]1OCCCC[C@H](C)Oc2ccc(NC(=O)c3ccccc3)cc2C(=O)N([C@@H](C)CO)C[C@H]1C,.,-88*,-1,11
COc1ccc(NC(=O)CSc2nc3c(c(C(F)(F)F)n2)CCCC3)c([N+](=O)[O-])c1,0,.,.,.
